# Data: ChEMBL document CHEMBL5331087, “Targeted AURKA degradation: Towards new therapeutic agents for neuroblastoma” (Eur J Med Chem, 2023)
# The source made the active and inactive calls. No cut-off for these calls is given here.
# Columns and labels:
# [1] = target: T1, Protein cereblon/Aurora kinase A (Homo sapiens) (UniProt O14965+Q96SW2); assay: PROTAC activity at AURKA/CRBN in human NGP cells assessed as AURKA degradation at 10 to 1000 nM measured for 24 hrs by Western blot analysis relative to control; assay type: cell-based; settings: dose 10-1000 nM
# How it was run: (§1)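 NGP cells were seeded at about 2×10^6 per flask, adhered for 48 h, and were then treated for 24 h with DMSO matched. Lysis was in RIPA with protease/phosphatase inhibitors. AURKA was quantified by capillary Simple Western with peak areas normalised to vinculin. Fold change is relative to DMSO (mean ± SD, n = 3).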
# [2] = Antiproliferative activity against human NGP cells assessed as reduction in cell viability incubated for 48 hrs; assay type: functional, cell-based
# How it was run: (§2)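 Cells were grown in RPMI 1640 with 10% FCS and 2 mM L-glutamine. Seeding was 4500 cells/well for NGP, IMR-32 and N206, and 2100 cells/well for SK-N-AS, with adherence overnight. Compound was dispensed over a concentration range in triplicate. Confluence was imaged live for 48 h and normalised to the DMSO control. Absolute IC50 came from a four-parameter variable-slope fit (n = 4).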
# [3] = target: T1, Protein cereblon/Aurora kinase A (Homo sapiens); assay: PROTAC activity at AURKA/CRBN in human NGP cells assessed as AURKA degradation at 10 nM measured for 24 hrs by Western blot analysis relative to control; assay type: cell-based; how it was run: as §1
# [4] = target: T1, Protein cereblon/Aurora kinase A (Homo sapiens); assay: PROTAC activity at AURKA/CRBN in human NGP cells assessed as downregulation of AURKA level at 10 to 1000 nM measured for 24 hrs by Western blot analysis; assay type: cell-based; settings: dose 10-1000 nM; how it was run: as §1
# [5] = target: T1, Protein cereblon/Aurora kinase A (Homo sapiens); assay: PROTAC activity at AURKA/CRBN in human NGP cells assessed as AURKA degradation measured for 24 hrs by Western blot analysis; assay type: cell-based; settings: dose 10-1000 nM
# [6] = target: T1, Protein cereblon/Aurora kinase A (Homo sapiens); assay: PROTAC activity at AURKA/CRBN in human NGP cells assessed as reduction in AURKA level at 100 nM measured for 24 hrs by Western blot analysis relative to control; assay type: cell-based; design: scale not given: the % may be the effect or the level left; how it was run: as §1
# [7] = target: T1, Protein cereblon/Aurora kinase A (Homo sapiens); assay: PROTAC activity at AURKA/CRBN in human NGP cells assessed as reduction in AURKA level at 10 nM measured for 24 hrs by Western blot analysis relative to control; assay type: cell-based; design: scale not given: the % may be the effect or the level left; how it was run: as §1
# [8] = target: T1, Protein cereblon/Aurora kinase A (Homo sapiens); assay: PROTAC activity at AURKA/CRBN in human NGP cells assessed as AURKA degradation at 1000 nM measured for 24 hrs by Western blot analysis relative to control; assay type: cell-based; how it was run: as §1
# Aurora kinase A = target: T2, Aurora kinase A (Homo sapiens, UniProt O14965); assay: Induction of AURKA degradation (unknown origin) measured for 6 hrs
# T2 sequence (O14965 whole entry): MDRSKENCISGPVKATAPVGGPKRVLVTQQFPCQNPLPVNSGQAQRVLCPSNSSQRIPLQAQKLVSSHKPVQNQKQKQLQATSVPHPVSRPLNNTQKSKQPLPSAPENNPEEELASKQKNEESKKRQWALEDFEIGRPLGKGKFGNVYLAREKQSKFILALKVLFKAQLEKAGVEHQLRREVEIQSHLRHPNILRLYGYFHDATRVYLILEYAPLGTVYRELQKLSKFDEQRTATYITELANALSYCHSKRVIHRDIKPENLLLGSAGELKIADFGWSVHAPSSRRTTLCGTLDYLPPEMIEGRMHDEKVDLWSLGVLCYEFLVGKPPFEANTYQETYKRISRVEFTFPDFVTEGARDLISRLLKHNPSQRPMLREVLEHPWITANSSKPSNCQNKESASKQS
# [9] = target: T3, Aurora kinase A (Homo sapiens) (UniProt O14965); assay: Induction of AURKA degradation (unknown origin) measured for 6 hrs relative to control
# T3 sequence (whole entry): T2 sequence (O14965 whole entry)
# [10] = target: T4, N-myc proto-oncogene protein (Homo sapiens) (UniProt P04198); assay: Induction of MYCN degradation in human NGP cells at 500 nM measured upto 72 hrs by Western blot analysis; assay type: cell-based
# T4 sequence (whole entry): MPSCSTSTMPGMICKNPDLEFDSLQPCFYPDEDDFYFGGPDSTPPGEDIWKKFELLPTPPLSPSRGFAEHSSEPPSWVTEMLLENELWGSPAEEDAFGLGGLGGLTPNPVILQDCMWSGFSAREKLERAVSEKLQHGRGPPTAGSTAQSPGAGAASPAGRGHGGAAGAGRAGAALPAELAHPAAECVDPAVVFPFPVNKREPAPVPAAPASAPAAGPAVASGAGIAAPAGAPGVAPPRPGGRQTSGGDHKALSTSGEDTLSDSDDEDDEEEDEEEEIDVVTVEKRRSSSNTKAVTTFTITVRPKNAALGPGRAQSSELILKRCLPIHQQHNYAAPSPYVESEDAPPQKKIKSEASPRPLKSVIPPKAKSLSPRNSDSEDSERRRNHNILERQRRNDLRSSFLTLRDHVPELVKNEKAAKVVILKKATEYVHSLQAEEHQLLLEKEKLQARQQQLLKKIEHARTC
# How it was run: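 NGP cells were treated with 500 nM compound and harvested at 0, 1, 3, 6, 24, 48 and 72 h. RIPA lysates (35 µg) were run on 10% SDS-PAGE and blotted to nitrocellulose. AURKA and MYCN were probed with vinculin as loading control and quantified by densitometry. Values are percent remaining relative to the DMSO control at each timepoint (n = 3).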
# [11] = Antiproliferative activity against human N206 cells assessed as reduction in cell viability incubated for 48 hrs; assay type: functional, cell-based; how it was run: as §2
# [12] = Growth inhibition of patient derived 000GKX Neuroblastoma organoid assessed as reduction in viability […] by CellTiter Glo 3D assay; assay type: functional, tissue-based, Homo sapiens; settings: Homo sapiens, Neuroblastoma organoid; read-out: IC50
# How it was run: (§3)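 Patient-derived organoids were dissociated to single cells with Accutase and seeded in NB organoid medium at 5000 (000GKX), 20000 (NB059), 5000 (NB067) or 3000 (NB139) cells/well. Compound was added after 24 h over a concentration range in triplicate, with DMSO matched. Incubation was 120 h at 37 °C and 5% CO2. Viability was read by CellTiter-Glo 3D, and absolute IC50 derived (n = 1).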
# [13] = Growth inhibition of patient derived NB139 Neuroblastoma organoid assessed as reduction in viability […] by CellTiter Glo 3D assay; assay type: functional, tissue-based; settings: Homo sapiens; how it was run: as §3
# [14] = Growth inhibition of patient derived NB067 Neuroblastoma organoid assessed as reduction in viability […] by CellTiter Glo 3D assay; assay type: functional, tissue-based; settings: Homo sapiens; how it was run: as §3
# SK-N-AS [15] = assay: Antiproliferative activity against human SK-N-AS cells assessed as reduction in cell viability incubated for 48 hrs relative to control; assay type: functional
# How it was run: (§4)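 Cells grown in RPMI 1640 with 10% fetal calf serum, 2 mM L-glutamine and penicillin/streptomycin at 37 °C, 5% CO2. Seeded at 4500 (IMR-32) or 2100 (SK-N-AS) cells/well in 384-well plates and left to adhere overnight. Concentration range dispensed in triplicate. Confluence tracked by IncuCyte live-cell imaging, and 48h values normalized to DMSO. Absolute IC50 taken from a four-parameter variable-slope fit (n = 4).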
# Homo sapiens [16] = organism: Homo sapiens; assay: Growth inhibition of patient derived NB139 Neuroblastoma organoid assessed as reduction in viability incubated for […] by CellTiter Glo 3D assay relative to control; assay type: functional
# [17] = Growth inhibition of patient derived NB059 Neuroblastoma organoid assessed as reduction in viability incubated for 48 hrs by CellTiter Glo 3D assay; assay type: functional, tissue-based, Homo sapiens; settings: in the assay text read “120 hrs” for “48 hrs”; how it was run: as §3
# IMR-32 [18] = assay: Antiproliferative activity against human IMR-32 cells assessed as reduction in cell viability incubated for 48 hrs relative to control; assay type: functional; how it was run: as §4
# Homo sapiens [19] = organism: Homo sapiens; assay: Growth inhibition of patient derived NB059 Neuroblastoma organoid assessed as reduction in viability incubated for […] by CellTiter Glo 3D assay relative to control; assay type: functional
# N206 = assay: Antiproliferative activity against human N206 cells assessed as reduction in cell viability incubated for 48 hrs relative to control; assay type: functional
# Homo sapiens [20] = organism: Homo sapiens; assay: Growth inhibition of patient derived NB067 Neuroblastoma organoid assessed as reduction in viability incubated for […] by CellTiter Glo 3D assay relative to control; assay type: functional
# [21] = target: T1, Protein cereblon/Aurora kinase A (Homo sapiens); assay: PROTAC activity at AURKA/CRBN in human NGP cells assessed as AURKA degradation at 10 to 1000 nM measured for 24 hrs by immunoblotting analysis; assay type: cell-based; settings: dose 10-1000 nM; how it was run: as §1
# NGP = assay: Antiproliferative activity against human NGP cells assessed as reduction in cell viability incubated for 48 hrs relative to control; assay type: functional
# Homo sapiens [22] = organism: Homo sapiens; assay: Growth inhibition of patient derived 000GKX Neuroblastoma organoid assessed as reduction in viability incubated for […] by CellTiter Glo 3D assay relative to control; assay type: functional
# IMR-32 [23] = assay: Antiproliferative activity against human IMR-32 cells assessed as reduction in cell viability incubated for 48 hrs; assay type: functional, cell-based; settings: IMR-32, 48 h; how it was run: as §2
# SK-N-AS [24] = assay: Antiproliferative activity against human SK-N-AS cells assessed as reduction in cell viability incubated for 48 hrs; assay type: functional, cell-based; settings: sk-n-as; how it was run: as §2
# [25] = target: T1, Protein cereblon/Aurora kinase A (Homo sapiens); assay: PROTAC activity at AURKA/CRBN in human NGP cells assessed as AURKA degradation at 0.1 to 1000 nM measured for 24 hrs by Western blot analysis relative to control; assay type: cell-based; settings: dose 0.1-1000 nM; how it was run: as §1
# T1 sequence (Q96SW2 whole entry, looked up, one chain of several): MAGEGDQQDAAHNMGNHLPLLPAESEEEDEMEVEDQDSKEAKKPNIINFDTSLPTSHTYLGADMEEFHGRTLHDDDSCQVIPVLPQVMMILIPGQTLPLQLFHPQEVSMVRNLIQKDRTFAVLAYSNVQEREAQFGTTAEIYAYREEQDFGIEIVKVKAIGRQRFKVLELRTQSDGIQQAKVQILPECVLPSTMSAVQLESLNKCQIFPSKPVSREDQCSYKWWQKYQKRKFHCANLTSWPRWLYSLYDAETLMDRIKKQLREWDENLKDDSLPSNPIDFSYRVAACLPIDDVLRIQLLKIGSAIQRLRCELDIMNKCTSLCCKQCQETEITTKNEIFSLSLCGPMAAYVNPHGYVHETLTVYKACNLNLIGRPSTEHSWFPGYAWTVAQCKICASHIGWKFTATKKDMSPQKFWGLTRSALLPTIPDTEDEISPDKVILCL
smiles,measurement,setting,value
O=C1CCC(N2C(=O)c3ccc(OCCOCCOCCOCCOCCNC(=O)[C@]4(Cc5cccc(Nc6nccs6)n5)CC[C@@H](Oc5cccc(Cl)c5F)CC4)cc3C2=O)C(=O)N1 (stereo partly drawn),Emax,[1],85%
same,IC50,[2],0.034 µM
same,Emax,[3],85%
CN1C(=O)CCC(N2C(=O)c3cccc(OCCOCCOCCOCCNC(=O)[C@]4(Cc5cccc(Nc6nccs6)n5)CC[C@@H](Oc5cccc(Cl)c5F)CC4)c3C2=O)C1=O (stereo partly drawn),Activity,[4],inactive
same,IC50,[2],1.1 µM
O=C1CCC(N2C(=O)c3cccc(OCCOCCOCCOCCOCCNC(=O)[C@]4(Cc5cccc(Nc6nccs6)n5)CC[C@@H](Oc5cccc(Cl)c5F)CC4)c3C2=O)C(=O)N1 (stereo partly drawn),Emax,[1],85%
same,IC50,[2],0.0509 µM
same,Activity,[5],Active
O=C1CCC(N2C(=O)c3ccc(OCCOCCNC(=O)[C@]4(Cc5cccc(Nc6nccs6)n5)CC[C@@H](Oc5cccc(Cl)c5F)CC4)cc3C2=O)C(=O)N1 (stereo partly drawn),Activity,[6],17%
same,Activity,[7],45%
same,IC50,[2],0.0633 µM
same,Activity,[8],Active
O=C(COc1cccc2c1C(=O)N(C1CCC(=O)NC1=O)C2=O)NCCOCCOCCOCCNC(=O)[C@]1(Cc2cccc(Nc3nccs3)n2)CC[C@@H](Oc2cccc(Cl)c2F)CC1 (stereo partly drawn),IC50,[2],0.102 µM
same,DC50,Aurora kinase A,0.003 µM
same,Emax,[9],82%
O=C1CCC(N2C(=O)c3ccc(OCCOCCOCCNC(=O)[C@]4(Cc5cccc(Nc6nccs6)n5)CC[C@@H](Oc5cccc(Cl)c5F)CC4)cc3C2=O)C(=O)N1 (stereo partly drawn),Emax,[1],85%
same,IC50,[2],0.0699 µM
O=C(O)[C@]1(Cc2cccc(Nc3nccs3)n2)CC[C@@H](Oc2cccc(Cl)c2F)CC1 [MK-5108],Activity,[10],Active
same,IC50,[11],Not Active
same,IC50,[12],0.483 µM
same,IC50,[13],0.9 µM
same,IC50,[14],0.0753 µM
same,Emax,SK-N-AS [15],58.5%
same,Emax,Homo sapiens [16],44.1%
same,IC50,[17],Not Active
same,Emax,IMR-32 [18],20.4%
same,Emax,Homo sapiens [19],75.9%
same,Emax,N206,53.2%
same,IC50,[2],0.362 µM
same,Emax,Homo sapiens [20],14.2%
same,Activity,[21],inactive
same,Emax,NGP,32.9%
same,Emax,Homo sapiens [22],59.5%
same,IC50,IMR-32 [23],0.199 µM
same,IC50,SK-N-AS [24],Not Active
O=C1CCC(N2C(=O)c3cccc(OCCOCCNC(=O)[C@]4(Cc5cccc(Nc6nccs6)n5)CC[C@@H](Oc5cccc(Cl)c5F)CC4)c3C2=O)C(=O)N1 (stereo partly drawn),Activity,[1],inactive
same,IC50,[2],1.31 µM
same,Activity,[5],inactive
COc1cc(Nc2ncc3c(n2)-c2ccc(Cl)cc2C(c2c(F)cccc2OC)=NC3)ccc1C(=O)NCCOCCOCCNC(=O)COc1cccc2c1C(=O)N(C1CCC(=O)NC1=O)C2=O (stereo not drawn),Emax,[25],73%
same,IC50,[2],0.877 µM
O=C(COc1cccc2c1C(=O)N(C1CCC(=O)NC1=O)C2=O)NCCOCCOCCNC(=O)[C@]1(Cc2cccc(Nc3nccs3)n2)CC[C@@H](Oc2cccc(Cl)c2F)CC1 (stereo partly drawn),IC50,[2],0.0833 µM
same,Activity,[5],Active
O=C1CCC(N2C(=O)c3ccc(OCCOCCOCCOCCNC(=O)[C@]4(Cc5cccc(Nc6nccs6)n5)CC[C@@H](Oc5cccc(Cl)c5F)CC4)cc3C2=O)C(=O)N1 (stereo partly drawn),Emax,[1],85%
same,IC50,[2],0.0401 µM
same,Emax,[3],85%
O=C1CCC(N2C(=O)c3cccc(OCCOCCOCCNC(=O)[C@]4(Cc5cccc(Nc6nccs6)n5)CC[C@@H](Oc5cccc(Cl)c5F)CC4)c3C2=O)C(=O)N1 (stereo partly drawn),Emax,[1],85%
same,IC50,[2],0.0808 µM
same,Activity,[5],Active
